Assay outcomes from PubChem BioAssay.
RGS4 inh – human RGS4 inhibition. HEK293 M3R/RGS4 inducible, Fluo-4 calcium flux; active compounds read high; triggered by carbachol at its EC20. B-score at 10 µM. actives 0.45% (n = 310,000). AID 463165;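 active = B-score, a plate-corrected calcium signal, over three deviations above library mean, with baseline fluorescence within five deviations of library mean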;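 note: RGS4 expression induced by doxycycline in cells with stable M3 receptor; B-score is computed from the integrated fluorescence ratio over baseline after carbachol; higher B-score means a larger calcium signal and so more RGS4 inhibition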
MrgX1 allo act – human MrgX1 positive allosteric modulation, primary screen; Q96LB2; MrgX1-HEK293, Fluo-4 calcium flux, FDSS; active compounds read high; B-score at 10 µM; actives 0.63% (n = 310,000); AID 588675;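 active = plate-corrected calcium response at least 3 library SD above typical, normal starting fluorescence, not activating the receptor alone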;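 note: compound read alongside a low EC10 to EC30 dose of BAM8-22 agonist; peak minus trough fluorescence over baseline measured at the second addition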
Target sequence (Q96LB2 whole entry, looked up): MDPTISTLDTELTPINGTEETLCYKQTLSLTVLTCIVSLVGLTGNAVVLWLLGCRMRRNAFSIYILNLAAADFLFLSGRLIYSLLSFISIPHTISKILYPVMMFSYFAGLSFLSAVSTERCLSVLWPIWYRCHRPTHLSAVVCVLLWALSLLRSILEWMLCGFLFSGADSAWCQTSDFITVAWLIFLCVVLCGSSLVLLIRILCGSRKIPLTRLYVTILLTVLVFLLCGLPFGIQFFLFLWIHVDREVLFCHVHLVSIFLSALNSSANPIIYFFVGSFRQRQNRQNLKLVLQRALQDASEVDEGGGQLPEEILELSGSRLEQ
RGS4 act – potentiators or activators of RGS4; HEK293 M3R/inducible RGS4, carbachol calcium flux Fluo4; active compounds read low; B-score at 10 µM; actives 0.92% (n = 310,000);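 active = B-score of the integrated calcium signal more than 4 SD below the library mean, with starting fluorescence not abnormally high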;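 note: negative B-score means reduced calcium response which marks RGS4 activation or potentiation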
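Material: M3R-expressing HEK293 line, RGS4 induced by doxycycline | Schedule: Overnight RGS4 induction, 30 min dye load 37 °C, 20 min compound RT | Measured by: Fluo4 fluorescence kinetic imaging of calcium | Read-out: Integrated calcium ratio converted to B score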
MrgX1 antagonist – antagonists of human MrgX1 receptor; Q96LB2; MRGX1-HEK293 calcium flux, Fluo-4, BAM8-22 antagonism; active compounds read low; B-score at 10 µM; actives 1.3% (n = 310,000);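 active = calcium-response B-score plate-corrected more than 3 library SD below zero, starting fluorescence within 5 deviations, no agonist response on first addition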;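 note: peak minus trough fluorescence over baseline after final BAM8-22 challenge near maximal dose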
MrgX1 ag – activates human MrgX1 receptor signaling. AID 588627. MrgX1-HEK293 cells, Fluo-4 calcium fluorescence, agonist mode; active compounds read high. B-score at 10 µM. actives 0.44% (n = 310,000);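 active = calcium response B-score plate-corrected fluorescence ratio at least 3 library SD, with starting fluorescence B-score inside 5 SD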
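Material: HEK293 cells stably expressing human MrgX1 receptor | Quantity: 15,000 cells per well | Times: Cells plated overnight, dye loaded 0.5 h 37 °C, 0.5 h room temperature | Measured by: Kinetic Fluo-4 NW fluorescence of intracellular calcium | Control set: Positive and negative controls per plate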
RGS4 act valid – confirmation of RGS4 activators; shares compounds with RGS4 act; actives 89% (n = 1,100); inhibition, % at 10 µM; HEK293 M3R/RGS4 inducible, carbachol calcium flux Fluo4;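 active = inhibition above 3 SD of the buffer control wells, cut at about 41% in these data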;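 note: signal is the integrated peak-minus-minimum Fluo4 fluorescence over baseline ratio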
M3R Ca counter – RGS4 activator counter-screen hit in non-induced cells | shares compounds with RGS4 act | actives 82% (n = 1,100) | inhibition, % at 10 µM | HEK293 M3R non-induced RGS4, Fluo4 calcium flux; after carbachol challenge at its EC90;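 active = inhibition exceeding 3 SD of buffer-only control wells, cut at about 26% in these data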;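 note: percent drop in integrated peak-minus-baseline over baseline Fluo4 ratio after carbachol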
Numbers without * were called inactive; i = inactive; . = no result given. The list is not random: actives were taken first. Their share in the collection is about 3.5%.

SMILES | RGS4 inh | MrgX1 allo act | RGS4 act | MrgX1 antagonist | MrgX1 ag | RGS4 act valid | M3R Ca counter
FC(F)(F)c1cccc(CN2CCC(c3cc(-c4cccs4)n[nH]3)CC2)c1 | i | i | i | i | i | . | .
COC(=O)c1ccc(CN2CCC(Oc3cccc(C(=O)N4CCCC4)c3)CC2)cc1 | i | i | -8* | i | i | 87* | 59*
CC(C)NC(=O)CN1CCN(Cc2nc(C(c3ccccc3)c3ccccc3)no2)CC1 | i | i | -7.6* | i | i | 92* | 58*
COc1cccc(CNC(=O)CCC2CCCN(c3cc(C)nc(N(C)C)n3)C2)c1 (centres undefined) | i | i | -11* | i | i | 90* | 72*
C=CCn1c(SCC(=O)N2CCc3ccccc3C2)nc2sc(C)c(C)c2c1=O | i | i | -7.9* | i | i | 85* | 58*
CN(C)CCC(=O)N1c2ccccc2Sc2ccc(Cl)cc21 | i | i | -14* | i | i | 94* | 98*
Cc1ccccc1-c1nn2c(-c3ccccc3)nnc2s1 | i | i | -7.7* | i | i | 0 | 0
CCOC(=O)N1CCC(N2CCN(CCC(C)C)C(CCO)C2)CC1 (centres undefined) | i | i | -10* | i | i | 78* | 30*
O=C(O)CSCC(=O)N(c1ccccc1)c1ccccc1 | i | i | i | i | i | . | .
O=C1CC(NS(=O)(=O)c2cccs2)CN1c1cccc(F)c1 (centres undefined) | i | i | i | i | i | . | .
CC(C)NS(=O)(=O)c1ccc(CCC(=O)N2CCc3ccccc3C2)cc1 | i | i | -7.5* | i | i | 0 | 0
CCC(=O)Nc1ccc(NC(=S)NC(=O)Cc2ccccc2)cc1 | i | i | i | i | i | . | .
COC(=O)c1[nH]c2ccc(Br)cc2c1NC(=O)CN1CCCc2ccccc21 | i | i | i | i | i | . | .
COc1ccc(C)cc1S(=O)(=O)N1CCC(C(=O)NC2CCCC2)CC1 | i | i | -8.1* | i | i | 0 | 0
CCOC(=O)COc1nc(-c2ccccc2)cc(-c2ccco2)c1C#N | i | i | -7.7* | i | i | 88* | 54*
CCCCN1C(=O)N(C)C2NC(=S)NC21 (centres undefined) | i | i | i | i | i | . | .
O=S(=O)(c1ccc(Br)s1)N1CCN(Cc2ccc3c(c2)OCO3)CC1 | i | i | -9.3* | i | i | 90* | 86*
CC(C)Oc1ccc(CCNC(=O)CC2C(=O)NCCN2C)cc1 (centres undefined) | i | i | i | i | i | . | .
COc1cc2c(cc1OC)CN(S(=O)(=O)/C=C/c1ccccc1)CC2 | i | i | i | i | i | . | .
Fc1ccc(-n2nnc(-c3cccnc3)n2)cc1 | i | i | i | i | i | . | .
COc1ccc(C)cc1S(=O)(=O)N1CCC(C(=O)NCCc2ccccc2)CC1 | i | i | i | i | i | . | .
COc1ccc(Cl)cc1S(=O)(=O)N1CCC(C(=O)NCc2ccco2)CC1 | i | i | i | i | i | . | .
COc1cc(/C=C2\C(=N)N3N=C(S(C)(=O)=O)SC3=NC2=O)ccc1OCCOc1ccccc1C | i | i | i | i | i | . | .
CCCCN(CCCC)S(=O)(=O)c1ccc(NC(=O)c2ccc([N+](=O)[O-])cc2Cl)cc1 | i | i | -11* | i | i | 86* | 60*
O=C(Nc1ccccc1)Nc1cc(Cl)cc(Cl)c1 | i | i | -8.3* | i | i | 62* | 84*
COC(=O)C1CCN(c2nc3ccccc3nc2C(C#N)C(=O)OCC(C)C)CC1 (centres undefined) | i | i | -7.9* | i | i | 91* | 75*
